# Screens deposited in PubChem by Broad Institute.
# Sampled rows, rich in hits. Any-hit rate of the full collection: about 1.4%.
# STK33 kinase inh – human STK33 kinase inhibition. Q9BYT3. purified STK33, MBP phosphorylation, ADP-Glo luminescence. inhibition, % at 10 µM. hit rate 0.073% among 320,000;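 active means inhibition at or above 25%, using the most active replicate where run in duplicate; inactive means inhibition below 25%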
# CDK5 p35 inh – inhibitors of human CDK5/p35 kinase. Q00535+Q15078. Recombinant CDK5/p35, ADP-Glo luminescence, 60 min. inhibition, % at 10 µM. hit rate 0.01% among 330,000;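 active means highest replicate inhibition of at least 50% and at least 75% of replicates reaching 50%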;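 further: plate controls were DMSO neutral control for no effect and GW8510 at 10 µM for full effect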
# GSK3beta inhib – blocks human GSK3beta kinase activity | activity score (negative = inhibition), % at 10 µM | hit rate 0.038% among 300,000 | AID 2097 | GST-GSK3beta kinase, ADP-Glo luminescence, 60 min; stronger effect = lower value;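 active means more than half of replicate wells score below -50%, meaning over 50% inhibition versus plate controls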;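 further: 0% = median DMSO wells and -100% = median GW8510 positive control wells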
#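 Assay system: GST-fused GSK3beta enzyme, cell-free / Medium: Tris pH 7.5 buffer with MgCl2, DTT, BSA, heparin / Also added: peptide substrate plus 25 µM ATP (final) / Compound: 10 µM single point / Timing: kinase reaction with compound 60 min at room temperature / Detection: ADP-Glo luminescence / Benchmarks: DMSO neutral wells and GW8510 at 20 µM as positive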
# HIV Env fusion – blocks HIV Env-driven cell-cell fusion; hit rate 1.1% among 360,000; inhibition, % at 12.3 µM; HeLa-JRFL Env/CEM21 cell fusion, luciferase; AID 651610;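 active means mean replicate inhibition score of at least 50 and every replicate individually at or above 50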;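 further: 0% = plate neutral controls and 100% = maraviroc near 300 nM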
# GSK3A inh – human GSK-3 alpha kinase inhibition | P49840 | ADP-Glo luminescence, 60 min | inhibition, % at 10 µM | hit rate 0.1% among 320,000;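 active means more than half of replicates show inhibition above 20%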;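 further: GST-tagged GSK-3 alpha with peptide substrate and 25 µM ATP; 0% = DMSO neutral wells and 100% = GW8510 positive control wells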
# Target sequence (P49840 whole entry, looked up): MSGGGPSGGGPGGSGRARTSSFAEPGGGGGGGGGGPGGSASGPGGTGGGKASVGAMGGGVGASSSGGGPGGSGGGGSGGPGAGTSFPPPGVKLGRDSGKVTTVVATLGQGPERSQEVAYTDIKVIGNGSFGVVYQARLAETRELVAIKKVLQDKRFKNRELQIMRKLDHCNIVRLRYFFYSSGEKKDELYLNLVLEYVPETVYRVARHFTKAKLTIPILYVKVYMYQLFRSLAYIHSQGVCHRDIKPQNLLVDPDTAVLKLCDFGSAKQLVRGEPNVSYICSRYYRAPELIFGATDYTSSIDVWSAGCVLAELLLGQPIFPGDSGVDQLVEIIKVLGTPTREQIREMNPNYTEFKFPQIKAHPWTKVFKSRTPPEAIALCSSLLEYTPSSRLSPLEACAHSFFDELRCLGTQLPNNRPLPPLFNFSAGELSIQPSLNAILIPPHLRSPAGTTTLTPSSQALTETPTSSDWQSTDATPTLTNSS
# GSIS activator – primary screen for activators of insulin secretion dependent on glucose, INS-1E cells, GLuc reporter luminescence; INS-1E GLuc reporter insulin secretion, 2-3 h; activation, % at 16.6 µM; hit rate 0.61% among 370,000; AID 743287;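 active means lowest replicate activation of at least 40%, so every replicate reaches that level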;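 further: 0% = median of neutral control wells and 100% = median of IBMX positive control wells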
# The depositor's hits bear a star; u = inconclusive; x = no result given; ! = not confirmed by another sample; [ ] = dose if it differs, or a comment.
SMILES,STK33 kinase inh,CDK5 p35 inh,GSK3beta inhib,HIV Env fusion,GSK3A inh,GSIS activator
COc1cccc(Nc2nc(C(N)CO)cs2)n1 (configuration not stated),x,x,x,16,x,41*
C[C@@H]1CN([C@@H](C)CO)S(=O)(=O)c2ccc(-c3cncnc3)cc2O[C@@H]1CN(C)C(=O)c1cccc(F)c1,x,x,x,-6[16.7 µM],x,14
C[C@H]1CCCCO[C@H](CN(C)Cc2ccc(Cl)c(Cl)c2)[C@@H](C)CN([C@@H](C)CO)C(=O)c2cc(NS(=O)(=O)c3ccc(F)cc3)ccc2O1,x,x,x,x,x,-24
COc1ccccc1CNC(=O)C1CCCN1S(=O)(=O)c1cccc2cccnc12 (configuration not stated),1,0,2,57*,-2,1
COc1ccc(-n2c(=S)[nH]c3cc(C(=O)Nc4ccc(OC)c(OC)c4)ccc3c2=O)cc1,1,0,2,x,0,76*
Cn1c(=O)c2c(ncn2Cc2ccc(Cl)c(Cl)c2)n(C)c1=O,-1,-1,-4,66*,-3,-5
Cc1c(C(=O)OCC(=O)N2c3ccccc3CC2C)oc2ccccc12 (configuration not stated),33*,1,-4,9,8,7
CCN1C[C@@H]2[C@@H]3C(=O)N(Cc4ccccc4)C(=O)[C@@H]3[C@](CC)(C1=O)N2C(=O)c1ccc(C(C)(C)C)cc1,x,1,x,68*,x,-17
O=C(C[C@H]1CC[C@@H]2[C@H](COC[C@H](O)CN2C(=O)c2ccc3c(c2)OCO3)O1)NCCN1CCCC1,x,x,x,x,x,10
Fc1ccc(Cn2cnc3ccccc32)cc1,1,2,-3,-23,-2,10
C[C@H](CO)N1C[C@H](C)[C@@H](CN(C)Cc2ccc(Oc3ccccc3)cc2)Oc2ncc(-c3cncnc3)cc2C1=O,x,x,x,3[16.7 µM],x,0
CCOC(=O)N1CCC(n2c(SCC(=O)N3CCC(C)CC3)nc3ccccc3c2=O)CC1,0,1,1,54*,0,x
O=C(CN1CCOCC1)N1CCCCN2[C@@H](CO)[C@@H](c3ccc(-c4ccccc4F)cc3)[C@@H]2C1,x,x,x,x,x,-5
O=C(NNc1ccc([N+](=O)[O-])cc1)C12CC3CC(CC(C3)C1)C2,0,1,3,69*,-3,-11
O=C(N[C@H]1CC[C@@H](CCNS(=O)(=O)c2ccc(F)cc2)O[C@@H]1CO)C1CC1,x,x,x,12[16.7 µM],x,-6
Cc1ccc(S(=O)(=O)Nc2cccc3c2O[C@H](CN(C)Cc2ccc(Cl)c(Cl)c2)[C@H](C)CN([C@H](C)CO)C3=O)cc1,x,x,x,85*[16.7 µM],x,-3
O=C1C=C(N2CCOCC2)c2cccc3cccc1c23,x,x,x,27,x,-7
Cc1nc2ccc(C(=O)N3c4ccccc4N=C(c4ccc(C(F)(F)F)cc4)C3C(=O)NC(C)(C)C)cc2[nH]1 (configuration not stated),x,x,x,89*,x,9
CC(=O)c1cccc(NC2c3ncccc3C(=O)N2Cc2ccco2)c1 (configuration not stated),x,1,0,x,x,50*
C[C@H]1CN([C@@H](C)CO)C(=O)c2cccc(NS(=O)(=O)c3ccccc3)c2O[C@H]1CN(C)C(=O)Nc1ccc(F)cc1,x,x,x,x,x,-9
Cc1ccc(S(=O)(=O)N2C[C@H]3[C@H]4C(=O)N(Cc5ccccc5)C(=O)[C@H]4CC(=O)[C@H]3[C@@H]2c2ccccc2F)cc1,x,x,x,u,x,-8
COc1ccc(OC)c(-c2cc(C(=O)Nc3c(C)nn(Cc4ccccc4)c3C)no2)c1,-1,-1,0,30,-1,-11
CC=Cc1ccc2n(c1=O)C[C@H]1[C@H](CO)[C@@H](C(=O)OC)N(CCc3ccccc3)[C@@H]21 (mixture of isomers),x,x,x,60*[16.7 µM],x,9
COCCNc1nc(N)c([N+](=O)[O-])c(NC2CCCCC2)n1,1,-1,-19,-48,61*,15
Cc1ccc(S(=O)(=O)N2CCN(S(=O)(=O)c3ccc(C)cc3)C2c2ccccc2)cc1,-1,0,-1,105*,-2,6
SMILES,STK33 kinase inh,CDK5 p35 inh,GSK3beta inhib,HIV Env fusion,GSK3A inh,GSIS activator
O=C1C=C(N2CCOCC2)c2ccccc2C1=O,5,3,4,65*,-3,-15
CO[C@@H]1CN(C)C(=O)c2ccc(NC(=O)C3CCCC3)cc2OC[C@@H](C)N(C(=O)c2ccccc2)C[C@H]1C,x,x,x,x,x,3
CN1CCN(c2ccccc2NC(=O)C(Cc2ccccc2)n2cccc2)CC1 (configuration not stated),6,-2,1,77*,3,-37
C[C@H](CO)N1C[C@H](C)[C@@H](CN(C)Cc2ccccc2)Oc2ccc(NC(=O)c3ccncc3)cc2C1=O,x,x,x,-13[16.7 µM],x,14
Cc1ccc(S(=O)(=O)Nc2cccc3c2O[C@H](CN(C)Cc2ccc(Cl)c(Cl)c2)[C@H](C)CN([C@@H](C)CO)C3=O)cc1,x,x,x,x,x,-13
O=C(N/N=C\c1ccc(CNS(=O)(=O)c2ccc(Cl)cc2)o1)C(=O)Nc1ccc(Oc2ccccc2)cc1,0,x,x,x,3,58*
O=C(Nc1cccc(S(=O)(=O)Nc2ccc(Cl)cc2)c1)c1ccc(Cl)nc1,0,2,3,56*,-3,-32
CC(=O)N1[C@H](CO)[C@@H]2c3ccccc3N(S(=O)(=O)c3ccc(F)cc3)C[C@@H]21,x,x,x,x,x,-5
Cc1cc(N2CCN(Cc3ccccc3)CC2)n2nc(C)c(-c3ccccc3)c2n1,-1,0,-1,63*,-3,x
CCC(=O)N(C)C[C@@H]1Oc2cc(-c3ccccc3C)ccc2S(=O)(=O)N([C@@H](C)CO)C[C@@H]1C,x,x,x,28[16.7 µM],x,3
O=C(Nc1ccc(Cl)c(Cl)c1)N[C@@H]1CC[C@H](CCn2cc(C3CCCCC3)nn2)O[C@H]1CO,x,x,x,37[16.7 µM],x,-36
COc1cc(CN2CC3(CCN(S(=O)(=O)c4cccs4)CC3)c3c(n(C)c4cc(OC)ccc34)[C@H]2CO)cc(OC)c1,x,x,x,x,x,7
Nc1nc2ccccc2n1Cc1ccc(Cl)c(Cl)c1,0,0,-4,u,-1,-29
COc1ccc2c3c([nH]c2c1)[C@@H](CO)N(C(=O)NC(C)C)CC31CCN(C(=O)NC2CCCC2)CC1,x,x,x,x,x,-16
